# Test results published in ChEMBL document CHEMBL1125552, “Synthesis and biological evaluation of novel potent antagonists of the bombesin/gastrin releasing peptide receptor” (1992).
# Where a SMILES comes first, the peptide text is derived from it. The star is where a group is joined. X1 = CSCC[C@H](NC[C@H](CC(C)C)N*)C(N)=O; X2 = CC(=O)NC[C@H](CC(C)C)N*; For = O=C*
# Experiments:
# Assay type in all cases: functional
# [1] = target: Gastrin-releasing peptide receptor (Rattus norvegicus) (UniProt P52500); test: Tested for the inhibition of Bombesin-stimulated amylase release at 5 uM concentration in rat pranceatic acini
# Summary of the method: (§1)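 Dispersed rat pancreatic acini prepared by collagenase digestion (300 units/20 mL), washed through 4% BSA. Incubated 30 min at 37 °C under 100% oxygen in HEPES buffer (pH 7.4) with 0.5 mM CaCl₂, 1% albumin and trypsin inhibitor, with peptide plus 0.2 nM BN. Amylase (Phadebas test) released, as percent of initial acinar content, normalized to BN alone; triplicate measurements.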
# [2] = target: Gastrin-releasing peptide receptor (Rattus norvegicus) (UniProt P52500); test: Tested for the inhibition of Bombesin-stimulated amylase release at 5 uM concentration in the presence of 0.2 nM of bombesin in rat pranceatic acini; summary of the method: as §1
# [3] = target: Gastrin-releasing peptide receptor (Rattus norvegicus) (UniProt P52500); test: Tested for the inhibition of Bombesin-stimulated amylase release in the presence of 0.2 nM of bombesin in rat pranceatic acini; summary of the method: as §1
# [4] = target: Gastrin-releasing peptide receptor (Rattus norvegicus) (UniProt P52500); test: Tested for the inhibition of bombesin-stimulated amylase release in rat pranceatic acini; summary of the method: as §1
# [5] = target: Gastrin-releasing peptide receptor (Rattus norvegicus) (UniProt P52500); test: Tested for the inhibition of Bombesin-stimulated amylase release at 50 nM concentration in the presence of 0.2 nM of bombesin in rat pranceatic acini; summary of the method: as §1
# [6] = target: Gastrin-releasing peptide receptor (Rattus norvegicus) (UniProt P52500); test: Tested for the inhibition of Bombesin-stimulated amylase release at 50 nM concentration in rat pranceatic acini; summary of the method: as §1
# Gastrin-releasing peptide receptor (Rattus norvegicus), sequence (P52500 whole entry): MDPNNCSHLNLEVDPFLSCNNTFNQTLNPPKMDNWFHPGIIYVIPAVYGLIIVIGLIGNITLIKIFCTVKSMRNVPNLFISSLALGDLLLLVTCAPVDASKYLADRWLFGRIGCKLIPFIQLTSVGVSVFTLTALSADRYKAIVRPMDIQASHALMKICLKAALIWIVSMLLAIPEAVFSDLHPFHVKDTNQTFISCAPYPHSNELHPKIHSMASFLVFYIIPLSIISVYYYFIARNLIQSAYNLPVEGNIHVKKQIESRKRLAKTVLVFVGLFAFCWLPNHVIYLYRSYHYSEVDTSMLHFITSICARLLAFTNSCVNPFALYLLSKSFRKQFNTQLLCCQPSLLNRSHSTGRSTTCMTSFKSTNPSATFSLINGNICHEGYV
Release [1] [%],Release [2] [%],Release [3] [%],Release [4] [%],Release [5] [%],Release [6] [%],Compound
9.1,12.9,9.4,3.5,–,–,CN[C@H](Cc1ccccc1)C(=O)N[C@@H](Cc1c[nH]cn1)C(=O)N[C@@H](Cc1c[nH]c2ccccc12)C(=O)N[C@@H](C)C(=O)N[C@H](C(=O)NCC(=O)N[C@@H](Cc1c[nH]cn1)C(=O)N[C@@H](CC(C)C)CN(C=O)[C@@H](CCSC)C(N)=O)C(C)C
5.7,13.1,18.3,5.3,19.6,5.3,CSCC[C@H](NC[C@H](CC(C)C)NC(=O)[C@H](Cc1c[nH]cn1)NC(=O)CNC(=O)[C@@H](NC(=O)[C@H](C)NC(=O)[C@H](Cc1c[nH]c2ccccc12)NC(=O)[C@H](N)Cc1ccccc1)C(C)C)C(N)=O
–,12.5,16,3.2,15.8,–,CC(=O)NC[C@H](CC(C)C)NC(=O)[C@H](Cc1c[nH]cn1)NC(=O)CNC(=O)[C@@H](NC(=O)[C@H](C)NC(=O)[C@H](Cc1cn(C=O)c2ccccc12)NC(=O)[C@H](Cc1c[nH]cn1)NC(=O)[C@H](CCC(N)=O)NC(C)=O)C(C)C (Ac-QHW(For)AVGH-X2)
6,6.3,17.4,5.3,6.3,5.1,CCCCC[C@H](CC(C)C)NC(=O)[C@H](Cc1c[nH]cn1)NC(=O)CNC(=O)[C@@H](NC(=O)[C@H](C)NC(=O)[C@H](Cc1c[nH]c2ccccc12)NC(=O)[C@@H](Cc1c[nH]cn1)NC(=O)C(C)(C)C)C(C)C
3.6,4,15.9,3.1,12.2,–,CC(=O)NC[C@H](CC(C)C)NC(=O)[C@H](Cc1c[nH]cn1)NC(=O)CNC(=O)[C@@H](NC(=O)[C@H](C)NC(=O)[C@H](Cc1c[nH]c2ccccc12)NC(=O)[C@H](Cc1c[nH]cn1)NC(=O)[C@H](CCC(N)=O)NC(C)=O)C(C)C (Ac-QHWAVGH-X2)
10.3,13,10.4,3.7,–,–,CSCC[C@@H](C(N)=O)N(C=O)C[C@H](CC(C)C)NC(=O)[C@H](Cc1c[nH]cn1)NC(=O)CNC(=O)[C@@H](NC(=O)[C@H](C)NC(=O)[C@H](Cc1c[nH]c2ccccc12)NC(=O)[C@H](Cc1c[nH]cn1)NC(=O)[C@H](N)Cc1ccccc1)C(C)C
3.1,4.8,20.3,3.2,16.2,–,CC(=O)NC[C@H](CC(C)C)NC(=O)[C@H](Cc1c[nH]cn1)NC(=O)CNC(=O)[C@@H](NC(=O)[C@H](C)NC(=O)[C@H](Cc1cn(C=O)c2ccccc12)NC(=O)[C@H](Cc1c[nH]cn1)NC(=O)[C@H](N)Cc1ccccc1)C(C)C
–,4.3,16.5,3,14.8,–,CC(=O)NC[C@H](CC(C)C)NC(=O)[C@H](Cc1c[nH]cn1)NC(=O)CNC(=O)[C@@H](NC(=O)[C@H](C)NC(=O)[C@H](Cc1c[nH]c2ccccc12)NC(=O)[C@H](CCC(N)=O)NC(=O)[C@@H](Cc1ccccc1)NC(C)=O)C(C)C
3.6,8.2,14.4,3.6,14.5,–,CC(=O)NC[C@H](CC(C)C)NC(=O)[C@H](Cc1c[nH]cn1)NC(=O)CNC(=O)[C@@H](NC(=O)[C@H](C)NC(=O)[C@H](Cc1c[nH]c2ccccc12)NC(=O)[C@H](Cc1c[nH]cn1)NC(=O)[C@@H](N)CCC(N)=O)C(C)C (H-QHWAVGH-X2)

# More lines, now with the values behind:
Compound,Release [1] [%],Release [2] [%],Release [3] [%],Release [4] [%],Release [5] [%],Release [6] [%]
CSCC[C@@H](C(N)=O)N(C=O)C[C@H](CC(C)C)NC(=O)[C@H](Cc1c[nH]cn1)NC(=O)CNC(=O)[C@@H](NC(=O)[C@H](C)NC(=O)[C@H](Cc1c[nH]c2ccccc12)NC(=O)[C@H](Cc1c[nH]cn1)NC(=O)[C@H](CC(N)=O)NC(=O)CN)C(C)C,9.2,13.1,9.4,3.5,–,–
CSCC[C@@H](C(N)=O)N(C=O)C[C@H](CC(C)C)NC(=O)[C@H](Cc1c[nH]cn1)NC(=O)CNC(=O)[C@@H](NC(=O)[C@H](C)NC(=O)[C@H](Cc1c[nH]c2ccccc12)NC(=O)[C@H](Cc1c[nH]cn1)NC(=O)[C@@H](Cc1ccccc1)NC(=O)CN)C(C)C,13.3,11.6,10.4,3.7,–,–
CC(=O)NC[C@H](CC(C)C)NC(=O)[C@H](Cc1c[nH]cn1)NC(=O)CNC(=O)[C@@H](NC(=O)[C@H](C)NC(=O)[C@H](Cc1c[nH]c2ccccc12)NC(=O)[C@H](Cc1c[nH]cn1)NC(=O)[C@H](N)Cc1ccccc1)C(C)C,3,3.4,15.7,3,9,–
CC(=O)NC[C@H](CC(C)C)NC(=O)[C@H](Cc1c[nH]cn1)NC(=O)CNC(=O)[C@@H](NC(=O)[C@H](C)NC(=O)[C@H](Cc1c[nH]c2ccccc12)NC(=O)[C@H](Cc1c[nH]cn1)NC(=O)[C@@H](Cc1ccccc1)NC(C)=O)C(C)C,3.6,3.7,20.2,2.9,16.7,–
CSCC[C@H](NC[C@H](CC(C)C)NC(=O)[C@H](Cc1c[nH]cn1)NC(=O)CNC(=O)[C@@H](NC(=O)[C@H](C)NC(=O)[C@H](Cc1c[nH]c2ccccc12)NC(=O)[C@H](CC(N)=O)NC(=O)CN)C(C)C)C(N)=O,6.5,24.5,19.3,5.1,22.7,7.6
CSCC[C@H](NC[C@H](CC(C)C)NC(=O)[C@H](Cc1c[nH]cn1)NC(=O)CNC(=O)[C@@H](NC(=O)[C@H](C)NC(=O)[C@@H](N)Cc1c[nH]c2ccccc12)C(C)C)C(N)=O (H-WAVGH-X1),5.3,18.1,17.6,4.9,20.8,5.4
CN[C@H](Cc1ccccc1)C(=O)N[C@@H](Cc1c[nH]c2ccccc12)C(=O)N[C@@H](C)C(=O)N[C@H](C(=O)NCC(=O)N[C@@H](Cc1c[nH]cn1)C(=O)N[C@H](CN[C@@H](CCSC)C(N)=O)CC(C)C)C(C)C,12.2,14.3,21.2,6.4,16,7.2
CSCC[C@H](NC[C@H](CC(C)C)NC(=O)[C@H](Cc1c[nH]cn1)NC(=O)CNC(=O)[C@@H](NC(=O)[C@H](C)NC(=O)[C@H](Cc1c[nH]c2ccccc12)NC(C)=O)C(C)C)C(N)=O (Ac-WAVGH-X1),4.7,16.1,17.8,4.8,17.9,4.7
CC(C)C[C@@H](CN[C@@H](CC(C)C)C(N)=O)NC(=O)[C@H](Cc1c[nH]cn1)NC(=O)CNC(=O)[C@@H](NC(=O)[C@H](C)NC(=O)[C@H](Cc1c[nH]c2ccccc12)NC(=O)[C@H](CCC(N)=O)NC(=O)[C@H](CC(N)=O)NC(=O)CNC(=O)[C@H](CC(C)C)NC(=O)[C@H](CCCN=C(N)N)NC(=O)[C@H](CCC(N)=O)NC(=O)[C@@H]1CCC(=O)N1)C(C)C,2.7,6.2,17.4,2.8,11.6,3
CN[C@@H](Cc1ccccc1)C(=O)N[C@@H](Cc1c[nH]cn1)C(=O)N[C@@H](Cc1c[nH]c2ccccc12)C(=O)N[C@@H](C)C(=O)N[C@H](C(=O)NCC(=O)N[C@@H](Cc1c[nH]cn1)C(=O)N[C@@H](CC(C)C)CN(C=O)[C@@H](CCSC)C(N)=O)C(C)C,9,9.9,9.4,3.5,–,–
CC(=O)NC[C@H](CC(C)C)NC(=O)[C@H](Cc1c[nH]cn1)NC(=O)CNC(=O)[C@@H](NC(=O)[C@H](C)NC(=O)[C@H](Cc1c[nH]c2ccccc12)NC(=O)[C@H](CCC(N)=O)NC(=O)[C@H](N)Cc1ccccc1)C(C)C,–,3.6,14.6,3.3,10.3,–
